Experimental findings from ChEMBL document CHEMBL5678798 (Clin Cancer Res, 2009) are described below.

The source made the active and inactive calls. The rule behind the calls is not given here. A value given as a limit tells only on which side of the number the result lay.

In one test the test system is KARPAS-299. Put plainly: Antiproliferative activity against human KARPAS-299 cells assessed as reduction in cell viability after 72 hrs by CellTiter-Glo assay. Format: functional, cell-based. Particulars: KARPAS-299, 72 h. An outline of the steps:
(§1)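 Cells seeded in 96-well plates, left overnight at 37°C, then exposed to a range of test concentrations for 72 h. Viability read by CellTiter-Glo luminescence; IC50 from four-parameter curve fit. Lines kept at 37°C, 5% CO2, in recommended growth medium.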

Test [1] deals with Epidermal growth factor receptor (Homo sapiens, UniProt P00533). Put plainly: Inhibition of EGFR (unknown origin).
The target in test [2] is Macrophage-stimulating protein receptor (Homo sapiens) (UniProt Q04912). Put plainly: Inhibition of N-terminal GST-tagged recombinant human Ron (983 to end residues) expressed in baculovirus infected Sf21 cells at 0.3 uM by filter binding assay relative to control. An outline of the steps:
(§2)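 Outsourced single-concentration screen in a commercial panel of 233 protein kinases, run as radiometric filter-binding activity assays. Test agent was tested at 0.3 or 3 µmol/L, as given in each line, from a 10 mmol/L DMSO stock. Activity is expressed as percent inhibition relative to control.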

Test [3] concerns the target 3-phosphoinositide-dependent protein kinase 1 (PDPK1) (Homo sapiens) (UniProt O15530). Put plainly: Inhibition of N-terminal His6-tagged recombinant human PDK1 (52 to end residues) expressed in baculovirus infected Sf21 cells at 0.3 uM by filter binding assay relative to control.
For test [4], the target named is Mitogen-activated protein kinase 14 (Homo sapiens, UniProt Q16539). In words: Inhibition of P38alpha (unknown origin).
Chain of Mitogen-activated protein kinase 14 (Q16539 whole entry): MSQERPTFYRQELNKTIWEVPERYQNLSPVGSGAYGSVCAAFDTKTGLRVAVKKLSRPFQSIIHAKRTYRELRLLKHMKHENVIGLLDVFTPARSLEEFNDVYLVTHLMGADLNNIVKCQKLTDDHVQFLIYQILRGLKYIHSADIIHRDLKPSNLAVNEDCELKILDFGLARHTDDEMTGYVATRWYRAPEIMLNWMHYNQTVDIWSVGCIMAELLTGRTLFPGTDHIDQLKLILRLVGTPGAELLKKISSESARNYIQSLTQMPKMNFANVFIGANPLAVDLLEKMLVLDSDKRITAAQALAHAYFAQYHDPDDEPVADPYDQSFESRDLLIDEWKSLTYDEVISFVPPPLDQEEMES
Test [5] is described as follows: In vivo inhibition of IGF1R in mouse NIH-3T3/LISN cells implanted in IGF1-stimulated nu/nu CD-1 mouse assessed as reduction in IGF1R phosphorylation at 30 mg/kg, po pretreated for 4 hrs followed by IGF1 stimulation and measured after 10 min by […] relative to control. Format: functional. To be noted: 4.167 h, time 250 min. An outline of the steps: (§3)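 Female nu/nu CD-1 mice, three per group, bearing ~500 mm3 tumors, given one oral dose of compound or vehicle. At 4 h, 10 µg hIGF-I i.v. via tail vein; saline controls. Tumor and blood taken 10 min later. Tumor lysates in RIPA captured on anti-IGF-IR plates and probed with europium anti-phosphotyrosine. Phospho/total IGF-IR expressed as % of ligand-stimulated control. Blood levels by LC-MS/MS.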

Test [6] concerns the target Serine/threonine-protein kinase D2 (PRKD2) (Homo sapiens) (UniProt Q9BZL6). Put plainly: Inhibition of N-terminal His6 tagged, recombinant full-length human PKD2 expressed in Sf21 cells at 0.3 uM by filter binding assay relative to control.
In test [7] the target is Serine/threonine-protein kinase BRSK1 (Homo sapiens) (UniProt Q8TDC3). Put plainly: Inhibition of N-terminal 6His-tagged recombinant human BrSK1 (2 to end residues) expressed in baculovirus infected Sf21 cells at 3 uM by filter binding assay relative to control. The procedure, abridged:
as §2

Test [8] has as its target Tyrosine-protein kinase BTK (Homo sapiens, UniProt Q06187). In words: Inhibition of N-terminal His6-tagged recombinant full-length human BTK expressed in baculovirus infected Sf21 cells at 0.3 uM by filter binding assay relative to control. The procedure, abridged:
as §2

Test [9] is described as follows: In vivo inhibition of IGF1R in mouse NIH-3T3/LISN cells implanted in IGF1-stimulated nu/nu CD-1 mouse assessed as reduction in IGF1R phosphorylation at 3 mg/kg, po pretreated for 4 hrs followed by IGF1 stimulation and measured after 10 min by […] relative to control. Format: functional. Particulars: 4.167 h, time 250 min. The procedure, abridged:
as §3

The target of test [10] is 3-phosphoinositide-dependent protein kinase 1 (Homo sapiens, UniProt O15530). In words: Inhibition of PDK1 (unknown origin).
Test [11] concerns the target Serine/threonine-protein kinase PAK 3 (Homo sapiens, UniProt O75914). In words: Inhibition of C-terminal His6-tagged recombinant human full-length PAK3 expressed in baculovirus infected Sf21 cells by filter binding assay.
The target in test [12] is Mitogen-activated protein kinase kinase kinase 5 (Homo sapiens, UniProt Q99683). Put plainly: Inhibition of ASK1 (unknown origin).
Chain of Mitogen-activated protein kinase kinase kinase 5 (Q99683 whole entry): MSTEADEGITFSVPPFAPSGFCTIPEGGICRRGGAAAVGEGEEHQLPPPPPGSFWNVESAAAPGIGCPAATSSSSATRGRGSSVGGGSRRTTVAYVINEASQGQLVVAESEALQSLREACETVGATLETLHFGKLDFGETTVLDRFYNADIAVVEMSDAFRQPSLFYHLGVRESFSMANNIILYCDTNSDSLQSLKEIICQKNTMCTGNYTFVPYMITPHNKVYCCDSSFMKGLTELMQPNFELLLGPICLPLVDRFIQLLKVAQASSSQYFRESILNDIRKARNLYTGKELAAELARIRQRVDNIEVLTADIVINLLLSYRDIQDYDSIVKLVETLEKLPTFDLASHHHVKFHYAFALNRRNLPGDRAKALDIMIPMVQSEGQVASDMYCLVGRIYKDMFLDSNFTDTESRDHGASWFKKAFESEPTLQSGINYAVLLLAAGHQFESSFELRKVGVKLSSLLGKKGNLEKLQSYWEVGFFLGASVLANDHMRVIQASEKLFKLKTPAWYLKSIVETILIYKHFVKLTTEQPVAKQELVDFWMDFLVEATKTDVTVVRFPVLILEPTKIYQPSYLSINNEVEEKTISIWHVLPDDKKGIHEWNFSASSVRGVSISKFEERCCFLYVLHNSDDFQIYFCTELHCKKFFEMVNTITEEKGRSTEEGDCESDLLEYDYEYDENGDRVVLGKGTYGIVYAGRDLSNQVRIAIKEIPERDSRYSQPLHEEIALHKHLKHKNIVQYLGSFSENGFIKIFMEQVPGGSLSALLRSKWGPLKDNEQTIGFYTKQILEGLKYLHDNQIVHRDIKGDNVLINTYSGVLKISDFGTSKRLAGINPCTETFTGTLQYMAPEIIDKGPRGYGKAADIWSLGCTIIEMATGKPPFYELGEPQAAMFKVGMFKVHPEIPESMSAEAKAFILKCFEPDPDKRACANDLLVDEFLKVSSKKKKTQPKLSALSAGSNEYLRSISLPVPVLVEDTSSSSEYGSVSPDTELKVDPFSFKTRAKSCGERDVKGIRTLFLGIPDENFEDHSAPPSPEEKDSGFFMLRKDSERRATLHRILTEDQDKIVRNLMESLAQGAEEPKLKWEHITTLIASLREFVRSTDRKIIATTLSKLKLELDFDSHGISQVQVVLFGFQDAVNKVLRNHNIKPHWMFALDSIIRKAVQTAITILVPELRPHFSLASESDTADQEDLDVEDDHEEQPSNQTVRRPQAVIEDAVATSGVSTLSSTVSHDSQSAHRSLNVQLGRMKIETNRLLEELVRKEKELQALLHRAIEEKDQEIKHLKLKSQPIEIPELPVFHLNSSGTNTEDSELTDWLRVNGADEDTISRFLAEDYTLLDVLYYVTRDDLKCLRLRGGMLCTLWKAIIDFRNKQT
Test [13] can be described thus: In vivo inhibition of IGF1R in mouse NIH-3T3/LISN cells implanted in IGF1-stimulated nu/nu CD-1 mouse assessed as reduction in IGF1R phosphorylation at 30 mg/kg, po pretreated for 4 to 8 hrs followed by IGF1 stimulation and measured after 10 min by […] relative to control. Format: functional. Particulars: time 240-490 min. The procedure, abridged: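 Time course: tumor-bearing female nu/nu CD-1 mice, three per group, given a single oral 30 mg/kg dose or vehicle. IGF-I given 10 min before blood and tumor collection at each time point. Tumor phospho-IGF-IR/total IGF-IR measured by capture-plate europium phosphotyrosine assay and expressed as % of ligand-stimulated control.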

In the next test the test system is SK-N-MC. Put plainly: Antiproliferative activity against human SK-N-MC cells assessed as reduction in cell viability after 72 hrs by CellTiter-Glo assay. Type of test: functional, cell-based. The procedure, abridged: as §1
Test [14] concerns the target Protein kinase C iota type (Homo sapiens) (UniProt P41743). In words: Inhibition of N-terminal His6-tagged recombinant full-length human PKCiota expressed in Sf21 cells at 0.3 uM by filter binding assay relative to control. An outline of the steps: as §2
For test [15], the target named is Rho-associated protein kinase 2 (Homo sapiens) (UniProt O75116). In words: Inhibition of N-terminal His6-tagged recombinant human ROCK-II (11 to 552 residues) expressed in baculovirus infected Sf21 cells at 0.3 uM by filter binding assay relative to control.
Test [16] concerns the target Protein-tyrosine kinase 2-beta (Homo sapiens) (UniProt Q14289). In words: Inhibition of N-Terminal His6-tagged recombinant full-length human Pyk2 expressed in baculovirus infected Sf21 cells at 3 uM by filter binding assay relative to control. An outline of the steps:
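KinaseProfiler panel of 233 kinases: radiometric filter-binding activity assays with compound at 0.3 or 3 µmol/L. Read-out is percent inhibition.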

A further test deals with NCI-H929. In words: Induction of cell cycle arrest in human NCI-H929 cells assessed as increase in cells accumulation at G1 phase at 0.03 to 10 uM incubated for 24 to 48 hrs by propidium iodide staining based flow cytometric analysis. Type of test: functional. Particulars: dose 0.03-10 µM, time lower 24.0 hrs, time upper […]. The procedure, abridged: (§4)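 COLO 205, MCF-7 or NCI-H929 cells seeded in 96-well plates overnight at 37°C, then exposed to DMSO or increasing compound concentrations for 24 or 48 h. Fixed and stained with propidium iodide (Vindelov method), then analysed by flow cytometry for sub-G1, G1, S and G2-M fractions. Experiment repeated twice.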

Test [17] has as its target Tyrosine-protein kinase Blk (Mus musculus) (UniProt P16277). Put plainly: Inhibition of N-terminal His6-tagged recombinant full-length mouse Blk expressed in baculovirus infected Sf21 cells at 0.3 uM by filter binding assay relative to control. An outline of the steps: as §2
A further test relates to COLO 205. In words: Induction of cell cycle arrest in human COLO 205 cells assessed as cells accumulation at G1 phase at 1 umol/L incubated for 48 hrs by propidium iodide staining based flow cytometric analysis (reference value: 65%). Type of test: functional. To be noted: dose 1 µmol/L, at 1 µM. The procedure, abridged: as §4

Chain of Serine/threonine-protein kinase PAK 3 (O75914 whole entry): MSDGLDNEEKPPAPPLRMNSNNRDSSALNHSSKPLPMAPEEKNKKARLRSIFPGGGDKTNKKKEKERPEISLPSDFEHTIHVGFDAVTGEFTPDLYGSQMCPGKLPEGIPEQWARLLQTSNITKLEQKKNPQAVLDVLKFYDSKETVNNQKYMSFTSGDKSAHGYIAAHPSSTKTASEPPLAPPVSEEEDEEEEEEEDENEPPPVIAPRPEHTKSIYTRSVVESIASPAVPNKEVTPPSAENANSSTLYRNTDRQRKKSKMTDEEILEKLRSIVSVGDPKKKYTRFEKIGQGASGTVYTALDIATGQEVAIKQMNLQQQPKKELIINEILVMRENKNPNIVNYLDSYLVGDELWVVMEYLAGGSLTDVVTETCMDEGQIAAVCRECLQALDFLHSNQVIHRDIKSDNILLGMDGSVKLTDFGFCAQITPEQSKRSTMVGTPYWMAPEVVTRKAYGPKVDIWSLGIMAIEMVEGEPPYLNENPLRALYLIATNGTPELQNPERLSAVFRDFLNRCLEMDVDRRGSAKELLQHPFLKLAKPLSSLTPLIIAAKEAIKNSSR
Chain of Protein-tyrosine kinase 2-beta (Homo sapiens) (Q14289 whole entry, looked up): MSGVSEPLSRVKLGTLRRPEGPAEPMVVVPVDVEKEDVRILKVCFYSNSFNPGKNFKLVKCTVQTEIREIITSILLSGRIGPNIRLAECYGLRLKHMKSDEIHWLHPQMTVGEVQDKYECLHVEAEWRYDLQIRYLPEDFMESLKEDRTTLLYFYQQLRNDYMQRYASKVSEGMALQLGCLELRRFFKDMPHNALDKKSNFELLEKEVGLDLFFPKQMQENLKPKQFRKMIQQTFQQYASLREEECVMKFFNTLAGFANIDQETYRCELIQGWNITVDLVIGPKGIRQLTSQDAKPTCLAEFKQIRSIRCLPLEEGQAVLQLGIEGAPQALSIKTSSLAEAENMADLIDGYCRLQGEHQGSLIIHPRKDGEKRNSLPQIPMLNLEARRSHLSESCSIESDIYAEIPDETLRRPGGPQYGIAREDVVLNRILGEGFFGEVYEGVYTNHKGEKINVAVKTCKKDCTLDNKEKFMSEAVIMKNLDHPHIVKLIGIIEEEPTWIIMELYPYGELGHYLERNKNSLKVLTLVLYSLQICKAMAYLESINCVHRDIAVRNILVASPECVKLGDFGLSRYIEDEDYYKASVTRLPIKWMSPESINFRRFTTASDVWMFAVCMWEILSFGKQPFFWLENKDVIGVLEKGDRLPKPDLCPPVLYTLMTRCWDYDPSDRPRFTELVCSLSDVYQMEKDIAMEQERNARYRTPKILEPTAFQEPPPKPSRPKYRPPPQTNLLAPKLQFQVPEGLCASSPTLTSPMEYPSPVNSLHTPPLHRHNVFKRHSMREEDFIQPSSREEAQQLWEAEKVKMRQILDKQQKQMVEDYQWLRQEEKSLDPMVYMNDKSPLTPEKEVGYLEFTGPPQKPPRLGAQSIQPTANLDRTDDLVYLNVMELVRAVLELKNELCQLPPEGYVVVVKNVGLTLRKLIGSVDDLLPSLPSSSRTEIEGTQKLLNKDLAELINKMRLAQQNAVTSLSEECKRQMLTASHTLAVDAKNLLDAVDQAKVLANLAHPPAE
Chain of Serine/threonine-protein kinase BRSK1 (Homo sapiens) (Q8TDC3 whole entry): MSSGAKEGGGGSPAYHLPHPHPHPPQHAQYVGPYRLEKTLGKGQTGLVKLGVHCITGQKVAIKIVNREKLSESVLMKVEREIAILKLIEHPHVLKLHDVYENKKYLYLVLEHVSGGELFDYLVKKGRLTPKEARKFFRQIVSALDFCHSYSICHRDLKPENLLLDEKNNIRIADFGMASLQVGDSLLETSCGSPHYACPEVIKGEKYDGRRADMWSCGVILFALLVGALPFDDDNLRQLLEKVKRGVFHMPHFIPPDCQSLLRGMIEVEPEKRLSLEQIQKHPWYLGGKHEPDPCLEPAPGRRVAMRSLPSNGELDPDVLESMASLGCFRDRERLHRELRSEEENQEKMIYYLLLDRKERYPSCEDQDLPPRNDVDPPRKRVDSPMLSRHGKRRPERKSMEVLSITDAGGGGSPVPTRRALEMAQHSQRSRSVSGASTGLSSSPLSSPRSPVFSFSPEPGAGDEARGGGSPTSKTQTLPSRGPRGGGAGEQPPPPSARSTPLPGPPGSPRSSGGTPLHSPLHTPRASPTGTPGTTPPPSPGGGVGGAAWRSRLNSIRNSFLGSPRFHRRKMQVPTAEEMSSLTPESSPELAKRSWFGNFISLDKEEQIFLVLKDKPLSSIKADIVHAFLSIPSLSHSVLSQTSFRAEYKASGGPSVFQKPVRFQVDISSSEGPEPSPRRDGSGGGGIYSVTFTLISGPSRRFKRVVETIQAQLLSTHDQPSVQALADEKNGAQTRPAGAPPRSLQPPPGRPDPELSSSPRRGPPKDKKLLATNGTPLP
Chain of Tyrosine-protein kinase Blk (Mus musculus) (P16277 whole entry): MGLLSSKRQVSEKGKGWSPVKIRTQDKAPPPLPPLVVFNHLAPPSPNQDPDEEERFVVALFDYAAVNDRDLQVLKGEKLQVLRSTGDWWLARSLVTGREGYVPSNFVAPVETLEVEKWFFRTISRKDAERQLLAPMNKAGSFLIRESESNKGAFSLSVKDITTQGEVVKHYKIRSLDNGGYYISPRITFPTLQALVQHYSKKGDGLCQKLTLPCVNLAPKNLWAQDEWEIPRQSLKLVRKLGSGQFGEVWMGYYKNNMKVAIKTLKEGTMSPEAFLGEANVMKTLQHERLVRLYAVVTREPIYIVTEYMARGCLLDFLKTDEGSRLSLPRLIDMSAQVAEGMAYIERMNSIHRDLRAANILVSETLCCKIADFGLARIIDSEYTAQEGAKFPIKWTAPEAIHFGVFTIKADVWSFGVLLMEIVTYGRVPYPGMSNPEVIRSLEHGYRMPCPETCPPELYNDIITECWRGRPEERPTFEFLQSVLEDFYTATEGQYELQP

`CCc1cc(Nc2nccc(-c3c(-c4ccc(OC)c(C(=O)Nc5c(F)cccc5F)c4)nc4ccccn34)n2)c(OC)cc1N1CCC(N2CCN(S(C)(=O)=O)CC2)CC1`: the IC50 was greater than 30 µM with KARPAS-299; greater than 10 µM in [1]; 10 µM in test [4]; greater than 10 µM in [10]; 103 nM in [11]; greater than 25 µM in test [12]. Besides, the half-inhibitory concentration (IC50) in the test with SK-N-MC was determined as 43 nM. Moreover, the inhibition is -8% in test [2]; 1% in test [3]; 4% in test [6]; 24% in test [7]; 11% in [8]; 0% in test [14]. Moreover, the inhibition in [15] is -8%; in [16], 24%; in test [17], 25%. Further, the results for the inhibition in vivo at 30 mg/kg in test [5] and in [13] were 99% and greater than 90%, respectively. Moreover, the inhibition in vivo at 3 mg/kg in [9] worked out at 75%. Further, the outcome in the test on NCI-H929 was Active. Besides, in the test on COLO 205, the Activity was 78%.
